Data taken from PMC8413131 (Oncogene, 2021).

What was measured:
CWR22Rv1 cells = experiment: Cell growth assay; format: cell-based; details: for cell growth, 3 days: CWR22Rv1, FBS, 5 μM Abi, 20 μM Enza, 20 μM Apal, 0.25-1.0 μM ARVibs, Fig.4A-4B
C4-2B MDVR cells = experiment: Cell growth assay; format: cell-based; details: for cell growth, 3 days: FBS, 5 μM Abi, 20 μM Enza, 20 μM Apal, 0.25-1.0 μM ARVibs, Fig.4A-4B
[1] = system: AR-V7 and AR mutants (T878A, K581R, V716M, L702H); experiment: PSA luciferase reporter, AR-V7 and AR mutants in 293 cells; format: cell-based; details: FBS conditions, 16 hours, Fig.2G
Procedure, shortened: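 293 cells in FBS medium transfected with vector, AR-V7 or mutant AR (T878A, K581R, L702H, V716M) plus a PSA promoter–luciferase plasmid. Then exposed to anti-androgens or test compound for 16 h before luciferase read-out. Mean ± SD of three independent experiments.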

VCaP xenografts = experiment: Relapsed VCaP tumor model, combination with Enza; format: in vivo, mice; details: relapsed VCaP tumors
wild-type AR (WT-AR) = experiment: PSA luciferase reporter, WT-AR in 293 cells; format: cell-based; details: FBS conditions, 16 hours, Fig.2G
CWR22Rv1 xenografts = experiment: CWR22Rv1 tumor xenografts in SCID mice; format: in vivo; details: 25 mg/Kg i.p., Supplementary Fig.6B
Procedure, shortened: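 C.B17 SCID males, 4–5 weeks old, given 3 million CWR22Rv1 cells mixed 1:1 with matrigel s.c. in flank. Randomized at 50–100 mm3 tumor volume. Test compound 25 mg/kg i.p. vs vehicle (15% Cremophor EL, 82.5% PBS, 2.5% DMSO, i.p.). Calipers twice weekly; volume = L×W×W×0.52. Tumors, liver and kidney harvested and weighed after 3 weeks; liver and kidney H&E stained.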

[2] = ref [20], [21]; cited from earlier work
LuCaP 35CR xenografts = experiment: LuCaP35CR PDX model, oral administration; format: in vivo, mice; details: 150 mg/Kg p.o.
AR = experiment: Western blot of AR expression in CWR22Rv1 cells; format: cell-based; details: 1 μM, 16 hours

C[C@]12CC[C@H](O)CC1=CC[C@@H]1[C@@H]2CC[C@]2(C)C(c3cccnc3)=CC[C@@H]12 [Abi, abiraterone]
cell growth, 3 days (CWR22Rv1 cells): resistant
cell growth, 3 days (C4-2B MDVR cells): resistant

CNC(=O)c1ccc(N2C(=S)N(c3cnc(C#N)c(C(F)(F)F)c3)C(=O)C23CCC3)cc1F [Apal, apalutamide]
cell growth, 3 days (CWR22Rv1 cells): resistant
transcriptional activity mediated by AR-V7 and AR mutants [1]: could not suppress
cell growth, 3 days (C4-2B MDVR cells): resistant

CNC(=O)c1ccc(N2C(=S)N(c3ccc(C#N)c(C(F)(F)F)c3)C(=O)C2(C)C)cc1F [Enza, enzalutamide]
cell growth, 3 days (CWR22Rv1 cells): resistant
transcriptional activity mediated by AR-V7 and AR mutants [1]: could not suppress
tumor PSA expression (mouse serum), single treatment (VCaP xenografts; Fig.6F): slightly, but insignificantly, suppressed
tumor growth, single treatment (VCaP xenografts; Enza 20 mg/Kg p.o., ARVib-7 75 mg/Kg orally, Fig.6C-6E): insignificantly inhibited
cell growth, 3 days (C4-2B MDVR cells): resistant

CC(O)(CS(=O)(=O)c1ccc(F)cc1)C(=O)Nc1ccc(C#N)c(C(F)(F)F)c1 (centres unmarked) [bicalutamide]
WT-AR transcriptional activity (wild-type AR (WT-AR)): suppress
transcriptional activity mediated by AR-V7 and AR mutants [1]: could not suppress

O=C(Nc1ccc([N+](=O)[O-])cc1Cl)c1cc(Cl)ccc1O [niclosamide]
enhancement of Enza treatment (cell growth) (CWR22Rv1 cells; CWR22Rv1, 0.5 μM with 20 μM Enza, 3 days, Fig.6A): profoundly enhanced
mouse body weight (CWR22Rv1 xenografts): did not affect
bioavailability [2]: ~ 10%
suppression of tumor growth / tumor volume compared to vehicle control (LuCaP 35CR xenografts; Fig.5C): 50%
tumor PSA expression (mouse serum) (LuCaP 35CR xenografts; Fig.5F): slightly suppressed
enhancement of Enza treatment (cell growth) (C4-2B MDVR cells; 0.25 μM with 20 μM Enza, 3 days, Supplementary Fig.6E): profoundly enhanced
inhibition of AR expression (AR; dose series, Fig.1C left): 84.42%
inhibition of AR expression (AR; western blot, Fig.1B): 89.73%
